Assay results published in ChEMBL document CHEMBL1138367, “Synthesis and in vivo evaluation of non-hepatotoxic acetaminophen analogs” (Bioorg Med Chem, 2007).
Activity calls are given as the source filed them.

Tests used:
[1] = system: HepG2; assay: Upregulation of Fas-ligand in HEPG2 cells by Western blot; type: functional, cell-based; conditions: Homo sapiens
Procedure, shortened: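 HEPG-2 cells at 80% confluence, serum-starved 6–8 h (EMEM, 0.5% FBS), then treated with 100 µM for the times indicated at 37 °C. Fas-ligand measured by Western blot on extracts normalised for protein (15–20 µg loaded), Fas-L-specific antibody, ECL detection, densitometric quantitation.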

[2] = system: Mus musculus; assay: (§1) Toxicity in CD1 mouse assessed as mortality at 6 mmol/kg; type: organism-based; conditions: mouse, in vivo
Procedure, shortened: (§2)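 CD-1 mice, fasted overnight, given a single oral dose of 6 mmol/kg by esophageal cannula under brief halothane anesthesia. Deaths recorded 24 h after dosing, expressed as a fraction of the group (n = 10).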

[3] = system: Mus musculus; assay: Analgesic activity in CD1 mouse assessed as acetic acid-induced writhing at 1 mmol/kg, po after 1 hr; type: functional
Procedure, shortened: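 Mice fasted overnight, dosed orally by esophageal cannula under brief halothane, 1 mmol/kg; 1 h reading, n = 9–16 per group. Writhing induced by ip 0.4% acetic acid, 10 mL/kg, given 25 min after drug; writhes counted for 10 min starting 5 min after injection. Expressed as % analgesia ± SEM.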

[4] = system: Mus musculus; assay: Analgesic activity in CD1 mouse upto 3010 umol/kg by hot plate assay; type: functional, organism-based
Procedure, shortened: (§3)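 Oral doses given to overnight-fasted mice. Latency to lick the hind paw was recorded on a 54 ± 1 °C hot plate, with a 30 s cut-off assigned to non-responders. Testing was done blind.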

[5] = system: Mus musculus; assay: Antiinflammatory activity in CD1 mouse by carrageenan-induced paw edema method; type: functional, organism-based
Procedure, shortened: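 Male CD-1 mice dosed orally; 30 min later, under halothane, 50 µL 1% lambda-carrageenan in saline was injected into one hind plantar paw. Paw volume was measured by paw volume meter before and 4 h after injection, expressed as % of vehicle controls ± SEM; n = 4–5 per dose. Indomethacin 30 mg/kg po served as positive control.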

[6] = system: Mus musculus; assay: Hepatotoxicity in mouse assessed as plasma GPT levels at 3.7 mmol/kg, po after 24 hrs; type: toxicity, organism-based; conditions: in vivo
Procedure, shortened: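 C57BL/6 mice given a single 3.7 mmol/kg oral dose; plasma GPT measured spectrophotometrically 24 h later and reported as SF units/mL ± SD.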

[7] = system: Mus musculus; assay: Hepatotoxicity in CD1 mouse assessed as renal glutathione levels at 6 mmol/kg; type: toxicity, organism-based; conditions: in vivo
Procedure, shortened: (§4)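 Male CD-1 mice (20–30 g), fasted overnight, received 6 mmol/kg orally by esophageal cannula under brief halothane anesthesia, or vehicle. At 3 h the livers were saline-perfused. Liver was homogenized 5% w/v and kidney 10% w/v in 5% MPA, then centrifuged 3000g for 10 min at 4 C. Supernatant glutathione read colorimetrically. n = 8–12.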

[8] = species on record: Mus musculus; assay: Analgesic activity in CD1 mouse by formalin-induced pain model after 30 mins; type: functional; conditions: for ED50: CD1, 0.5 h
Procedure, shortened: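 Oral dosing (fasted, halothane, esophageal cannula) 30 min before sc injection of 30 µL 5% buffered formalin into one hind plantar paw. Paw-licking time recorded in 5-min blocks over 90 min; mice habituated to the test box 90 min the day before. Three-way ANOVA (drug × dose × time) with Tukey; ED50 by nonlinear regression.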

[9] = system: Mus musculus; assay: Hepatotoxicity in CD1 mouse assessed as plasma GPT levels at 6 mmol/kg; type: toxicity, organism-based; conditions: in vivo
Procedure, shortened: (§5)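 CD-1 mice, fasted overnight, dosed orally with 6 mmol/kg by esophageal cannula under brief halothane anesthesia, or vehicle. Blood collected after decapitation at 24 h into heparinized syringes. Plasma spun 3000 rpm for 10 min at 4 C. GPT and GOT activity measured with a spectrophotometric kit. n = 8–12.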

[10] = system: HepG2; assay: Activation of CAR in HEPG2 cells at 100 uM by Western blot; type: functional, cell-based; conditions: Homo sapiens
Procedure, shortened: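 HEPG-2 cells in EMEM/NEAA/10% FBS, 37 °C, 5% CO2; at 80% confluence held 6–8 h in EMEM with 0.5% FBS, then treated at 100 µM for the times indicated. CAR detected by Western blot on cell extracts (15–20 µg protein, 8–16% gel) with human CAR-specific antibody and ECL, then quantified by densitometry.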

[11] = system: HepG2; assay: Induction of apoptosis in HEPG2 cells by Hoechst staining; type: functional, cell-based; conditions: Homo sapiens
Procedure, shortened: (§6)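 Serum-starved HEPG-2 cells were treated 6–8 h at 37 °C (100 µM). After washing with PBS, cells were stained with Hoechst (2 µM final) for 45 min at 37 °C. Apoptotic cells were detected by confocal fluorescence microscopy.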

[12] = system: Mus musculus; assay: Analgesic activity in CD1 mouse upto 3010 umol/kg by tail flick test; type: functional, organism-based
Procedure, shortened: (§7)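 Oral doses given to fasted mice. A focused light beam was aimed at the tail, with intensity set for baseline latencies of 3–4 s; withdrawal latency was recorded by photoelectric cell. Testing was done blind.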

[13] = system: HepG2; assay: Hepatotoxicity against HEPG2 cells after 6 to 8 hrs by tryptan blue exclusion test; type: functional, cell-based; conditions: Homo sapiens
Procedure, shortened: (§8)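 HEPG-2 cells at 80% confluence were serum-starved 6–8 h (EMEM, 0.5% FBS), then exposed to the compound for 6–8 h at 37 °C. Cell toxicity was assessed by Trypan blue exclusion.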

[14] = system: Mus musculus; assay: Hepatotoxicity in CD1 mouse assessed as hepatic glutathione levels at 6 mmol/kg; type: toxicity, organism-based; conditions: in vivo; procedure, shortened: as §4
[15] = Drug level in CD1 mouse urine assessed as unmetabolized fractions at 3 mmol/kg, po; type: ADME, tissue-based; conditions: read-out: Activity
Procedure, shortened: (§9)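 Two-month-old CD-1 mice, fasted overnight, given a single oral 3 mmol/kg dose in Tween 20 under light halothane. Housed two per metabolic cage, with food from 6 h; urine collected on ice over 24 h. After centrifugation and filtration, analysed by HPLC–MS on a C18 column with an ammonium acetate/acetonitrile gradient; UV detection at 280, 254 and 210 nm.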

[16] = species on record: Mus musculus; assay: Analgesic activity in CD1 mouse by acetic acid-induced writhing test after 30 to 40 mins; type: functional
Procedure, shortened: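 Overnight-fasted mice given several oral doses by esophageal cannulation under brief halothane. Acetic acid 0.4% (10 mL/kg ip) injected 25 min post-dose; writhes counted over 10 min from 5 min after injection, i.e. 30–40 min after dosing. Percent analgesia vs vehicle; two-way ANOVA with Tukey; ED50 by nonlinear regression.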

[17] = system: Mus musculus; assay: Hepatotoxicity in CD1 mouse assessed as plasma GOT levels at 6 mmol/kg; type: toxicity, organism-based; conditions: in vivo; procedure, shortened: as §5
[18] = system: HepG2; assay: Induction of apoptosis in HEPG2 cells at 100 uM after 6 to 8 hrs by Hoechst staining; type: functional, cell-based; conditions: Homo sapiens; procedure, shortened: as §6
[19] = Hepatotoxicity in C57BL/6 mouse; type: toxicity, organism-based; conditions: in vivo
[20] = system: HepG2; assay: Hepatotoxicity against HEPG2 cells at 200 uM after 6 to 8 hrs by tryptan blue exclusion test; type: functional, cell-based; conditions: Homo sapiens; procedure, shortened: as §8
[21] = system: HepG2; assay: Hepatotoxicity against HEPG2 cells at 100 uM after 6 to 8 hrs by tryptan blue exclusion test; type: functional, cell-based; conditions: Homo sapiens; procedure, shortened: as §8
[22] = as §1; type: organism-based; conditions: CD1, mouse, in vivo, 6 mmol/kg; read-out: Activity; procedure, shortened: as §2
[23] = system: Mus musculus; assay: Hepatotoxicity in CD1 mouse assessed as increased plasma GOT levels at 6 mmol/kg; type: toxicity, organism-based; conditions: in vivo
Procedure, shortened: (§10)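 Male CD-1 mice (20–30 g), fasted overnight, received 6 mmol/kg orally by esophageal cannula. At 24 h, blood was collected by decapitation into heparinized syringes and plasma obtained by centrifugation at 4 °C. GPT and GOT were determined with a spectrophotometric kit; n = 8–12. Mortality was recorded at 24 h.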

[24] = system: Mus musculus; assay: Hepatotoxicity in CD1 mouse assessed as reduction in renal glutathione levels at 6 mmol/kg; type: toxicity, organism-based; conditions: in vivo
Procedure, shortened: (§11)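 Male CD-1 mice (20–30 g), fasted, given 6 mmol/kg orally; killed 3 h later and livers perfused with heparinized saline. Liver homogenized to 5% w/v and kidney to 10% w/v in 5% MPA, then centrifuged 3000g for 10 min at 4 °C. Glutathione in supernatant measured by colorimetric kit; n = 8–12.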

[25] = system: Mus musculus; assay: Hepatotoxicity in CD1 mouse assessed as increased plasma GPT levels at 6 mmol/kg; type: toxicity, organism-based; conditions: in vivo; procedure, shortened: as §10
[26] = system: Mus musculus; assay: Analgesic activity in CD1 mouse upto 6620 umol/kg by hot plate assay; type: functional, organism-based; procedure, shortened: as §3
[27] = system: Mus musculus; assay: Analgesic activity in CD1 mouse upto 6620 umol/kg by tail flick test; type: functional, organism-based; procedure, shortened: as §7
[28] = system: Mus musculus; assay: Hepatotoxicity in CD1 mouse assessed as reduction in hepatic glutathione levels at 6 mmol/kg; type: toxicity, organism-based; conditions: in vivo; procedure, shortened: as §11
[29] = Drug level in CD1 mouse urine assessed as 2-{[(4-Hydroxyphenylcarbamoyl)methyl]sulphamoyl}benzoic acid level at 3 mmol/kg, po; type: ADME, tissue-based; conditions: in vivo; procedure, shortened: as §9
[30] = Drug level in CD1 mouse urine assessed as glucuronate level at 3 mmol/kg, po; type: ADME, tissue-based; conditions: in vivo; procedure, shortened: as §9
[31] = Drug level in CD1 mouse urine assessed as glucuronate level; type: ADME, tissue-based; conditions: in vivo

O=C(CN1C(=O)c2ccccc2S1(=O)=O)Nc1ccc(O)cc1
Activity [1]: inactive | Activity [2]: Not Active | Activity [3]: 62.42% | Activity [4]: inactive | Activity [5]: inactive | Activity [6]: 30.5 U/ml | Activity [7]: Not Active | Activity [8]: Dose-dependent effect | ED50 [8]: 260 µmol/kg | Activity [9]: Not Active | Activity [10]: inactive | Activity [11]: inactive | Activity [12]: inactive | Activity [13]: inactive | Activity [14]: Not Active | dose excreted [15]: 0.9% | Activity [16]: Dose-dependent effect | ED50 [16]: 640 µmol/kg | Activity [17]: Not Active

O=C(CCCN1C(=O)c2ccccc2S1(=O)=O)Nc1ccc(O)cc1
Activity [3]: 28.9% | Activity [6]: 82.62 U/ml

CC(=O)Nc1ccc(O)cc1 [ACETAMINOPHEN]
Activity [18]: Active | LD50 [19]: 3700 µmol/kg | Activity [1]: Active | Activity [20]: Active | Activity [21]: Active | mortality [22]: 40% | Activity [23]: Active | Activity [3]: 61.32% | Activity [5]: inactive | Activity [24]: Active | Activity [6]: 299.01 U/ml | Activity [25]: Active | Activity [8]: Dose-dependent effect | ED50 [8]: 1900 µmol/kg | Activity [26]: inactive | Activity [10]: Active | Activity [27]: inactive | Activity [16]: Dose-dependent effect | ED50 [16]: 1290 µmol/kg | Activity [28]: Active

O=C(CCCCCN1C(=O)c2ccccc2S1(=O)=O)Nc1ccc(O)cc1
Activity [3]: 53.72% | Activity [6]: 29.52 U/ml

O=C(CNS(=O)(=O)c1ccccc1C(=O)O)Nc1ccc(O)cc1
Activity [29]: 38.6%

O=C(CN1C(=O)c2ccccc2S1(=O)=O)Nc1ccc(O[C@@H]2O[C@H](C(=O)O)[C@@H](O)[C@H](O)[C@H]2O)cc1
Activity [30]: 32%

O=C(CCN1C(=O)c2ccccc2S1(=O)=O)Nc1ccc(O)cc1
Activity [3]: 43.8% | Activity [6]: 28.85 U/ml

O=C(CNS(=O)(=O)c1ccccc1C(=O)O)Nc1ccc(O[C@@H]2O[C@H](C(=O)O)[C@@H](O)[C@H](O)[C@H]2O)cc1
Activity [31]: 23.7%

O=C(CCCCN1C(=O)c2ccccc2S1(=O)=O)Nc1ccc(O)cc1
Activity [3]: 32.56% | Activity [6]: 44.16 U/ml
